Bioassay records: PubChem, Sanford-Burnham Center for Chemical Genomics
This is a sample that favours compounds with a hit; in the whole collection about 2.3% have one here.
STEP inh = STEP phosphatase inhibitors, primary screen, biochemical, fluorescence intensity, uHTS | Tyrosine-protein phosphatase non-receptor type 5 (Homo sapiens), P54829 | recombinant STEP, OMFP fluorogenic substrate | inhibition, % at 20 µM | 360,000 compounds, 0.25% hits;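 active means inhibition at 20 µM, scaled per plate between control wells, above about 37%, limit read from the data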
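Material: STEP (striatal-enriched tyrosine phosphatase) enzyme, cell-free; Compound dosing: 20 µM single dose in 1% DMSO; Technique: fluorescence read at 480 nm ex / 540 nm em; Times: reaction 20 min, ambient temperature; Medium: 50 mM Bis-Tris pH 6.0 with 2.5 mM DTT and 0.005% Tween 20; Also added: OMFP at 25 µM.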
DNMT1 block = human DNMT1 methyltransferase inhibitors, primary screen, biochemical, molecular beacon, fluorescence, HinP1I cleavage, uHTS. inhibition (reported as % activation of signal), % at 10 µM. AID 588458, 2011. 360,000 compounds, 0.83% hits; in the data active means inhibition above about 50%
SUMO1 PPI mod = modulators of SUMO1 protein-protein interactions, primary screen, biochemical, uHTS; inhibition, % at 20 µM; 360,000 compounds, 0.33% hits; Small ubiquitin-related modifier 1 (Homo sapiens), P63165; SUMO1 binding to a labelled peptide, TR-FRET, 1 h; in the data active means inhibition above about 37%
Target sequence (P63165 whole entry, looked up): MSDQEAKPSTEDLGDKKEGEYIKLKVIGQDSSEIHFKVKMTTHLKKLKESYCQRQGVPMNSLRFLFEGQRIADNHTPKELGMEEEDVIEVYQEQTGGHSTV
NadD inh = inhibitors of S. aureus NadD, primary screen, biochemical, colorimetric, uHTS. Nicotinate-nucleotide adenylyltransferase NadD (Staphylococcus aureus N315). 360,000 compounds, 0.78% hits. inhibition, % at 20 µM. purified NadD enzyme, colorimetric absorbance read-out; in the data active means inhibition above about 26%
LMPTP inh = LMPTP phosphatase inhibitors, primary screen, biochemical, fluorescence intensity, uHTS. Low molecular weight phosphotyrosine protein phosphatase (Homo sapiens), P24666. recombinant LMPTP-A, OMFP fluorogenic substrate. inhibition, % at 20 µM. 360,000 compounds, 0.22% hits. AID 651560, 2012;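 active means compounds that cut the enzyme signal by at least half of the control window in the single-dose screen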
Target sequence (P24666 whole entry, looked up): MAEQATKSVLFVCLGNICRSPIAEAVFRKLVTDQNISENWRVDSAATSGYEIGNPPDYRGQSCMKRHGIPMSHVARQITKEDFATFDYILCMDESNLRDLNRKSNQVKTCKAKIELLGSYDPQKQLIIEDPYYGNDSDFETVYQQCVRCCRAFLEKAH
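Test system: LMPTP-A phosphatase enzyme. Amount: LMPTP-A at 0.625 nM final in the reaction. Reagent: OMFP substrate, 400 µM final. Times: 50 min at room temperature. Signal: endpoint fluorescence intensity from OMFP dephosphorylation. Read-out basis: % inhibition. Benchmarks: no-enzyme and uninhibited controls.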
Scp1 inh = Scp-1 phosphatase inhibitors, primary screen, biochemical, colorimetric, uHTS | AID 493091, 2011 | Recombinant Scp1, phosphopeptide, malachite green phosphate absorbance | Carboxy-terminal domain RNA polymerase II polypeptide A small phosphatase 1 (Homo … | inhibition, % at 20 µM | 340,000 compounds, 0.88% hits;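 active means inhibition above about 50% at 20 µM, limit read from the data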
Target sequence (Q9GZU7 76-261 limits assumed): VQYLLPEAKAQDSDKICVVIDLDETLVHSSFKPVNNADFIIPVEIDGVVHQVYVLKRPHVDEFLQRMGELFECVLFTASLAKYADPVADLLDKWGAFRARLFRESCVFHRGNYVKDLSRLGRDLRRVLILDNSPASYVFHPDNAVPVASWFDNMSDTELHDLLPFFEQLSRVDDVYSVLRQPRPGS
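System: SCP-1 catalytic domain; Reagent: Phospho 17-mer peptide substrate; Doses: one concentration, 20 µM, with 1.0% DMSO; Incubation: 45 min room-temperature reaction, 5 min colour, 30 min stabiliser; Signal: Phosphate-binding colour reagent, absorbance read at 630 nm.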
Scp1 confirm = Scp-1 phosphatase inhibitors, retest, confirmation, biochemical, colorimetric, single concentration; shares compounds with Scp1 inh; recombinant SCP-1 catalytic domain, phosphate release, malachite green absorbance; inhibition, % at 20 µM; 2,500 compounds, 61% hits; AID 540281, 2011
MG interference = colorimetric readout interference by compounds, confirmation, artefact control for Scp-1 inhibitor project, biochemical, single concentration; 2,500 tested, under 10 active; Colorimetric interference counterscreen, malachite green absorbance 630 nm; apparent inhibition (interference), % at 20 µM; AID 540313, 2011; shares compounds with Scp1 inh;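 further: compounds added after enzyme reaction finished so only phosphate colour detection is probed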
Scp-1 Tm shift = Scp-1 binding by thermal shift, confirmation, orthogonal assay for Scp-1 inhibitor project, biophysical, differential scanning fluorimetry; shares compounds with Scp1 inh; Recombinant SCP1, Sypro Orange thermal shift Tm; thermal shift relative to vanadate control, % at 40 µM; 1,500 compounds, 25% hits;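 active means substances whose mean melting-temperature shift, as a percentage of the reference inhibitor's shift, reaches about 5.3%, limit read from the data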
A number is an active result.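 How the source made its calls, unless noted: active means inhibition of at least 30% at 20 µM; inactive means the rest.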

Screening CCOc1cc2c(cc1OCC)-n1cccc1C(c1cccc(OCC)c1O)NC2 (stereo not given) returned STEP inh inactive, DNMT1 block inactive, SUMO1 PPI mod inactive, NadD inh inactive, LMPTP inh inactive and Scp1 inh inactive.
For COc1ccc(/C=C/C=C2C(=O)NC(=S)NC2=O)cc1 the results were STEP inh inactive, DNMT1 block inactive, SUMO1 PPI mod inactive, NadD inh inactive, LMPTP inh inactive, Scp1 inh 50, Scp1 confirm inactive and MG interference inactive.
For C[C@]12CCC3C(CC[C@H]4C[C@@H](O)CC[C@]34C)C1C[C@@H](Br)[C@@H]2O (stereo not given in full) the results were Scp1 inh 59, Scp1 confirm inactive and MG interference inactive.
For CCOC(=O)C1(c2ccccc2)Oc2ccccc2C(c2ccc(OC)cc2)=C1C(=O)OC (stereo not given) the results were STEP inh inactive, DNMT1 block inactive, SUMO1 PPI mod inactive, NadD inh inactive, LMPTP inh inactive, Scp1 inh 97, Scp1 confirm inactive and MG interference inactive.
COC(=O)C1=C(c2cccc(C#N)c2)C[C@@H]2CC[C@H]1N2C(=O)NCCO was read as STEP inh inactive, DNMT1 block inactive, SUMO1 PPI mod inactive, NadD inh inactive, LMPTP inh inactive, Scp1 inh 71, Scp1 confirm inactive and MG interference inactive.
`COc1ccc2c3c1OC1C(O)C=CC4C(C2)[N+](C)(C)CCC341` (stereo not given) gave STEP inh inactive, DNMT1 block inactive, SUMO1 PPI mod inactive, NadD inh inactive, LMPTP inh inactive, Scp1 inh 89, Scp1 confirm 78, MG interference inactive and Scp-1 Tm shift inactive.
`Cc1ccccc1CN1Cc2cnnn2-c2ccccc2C1C#N` (stereo not given) gave STEP inh inactive, DNMT1 block inactive, SUMO1 PPI mod inactive, NadD inh inactive, LMPTP inh inactive and Scp1 inh inactive.
`O=C1NC(=S)N(c2ccc(F)cc2)C(=O)/C1=C/c1ccccc1O` gave STEP inh inactive, DNMT1 block inactive, SUMO1 PPI mod inactive, NadD inh inactive, LMPTP inh inactive and Scp1 inh inactive.
For COc1ccc(C(=O)N/N=C/C23CC[C@@H](O)CC2(O)CC[C@@H]2[C@@H]3CCC3(C)C(C4=CC(=O)OC4)CCC23O)cc1 (stereo not given in full) the results were STEP inh inactive, DNMT1 block inactive, SUMO1 PPI mod inactive, NadD inh inactive, LMPTP inh inactive, Scp1 inh 56, Scp1 confirm inactive and MG interference inactive.
Cn1c(O)c(/C=C2\N=c3ccccc3=C2CCNC(=S)NC2CC2)c(=O)n(C)c1=O was read as STEP inh inactive, DNMT1 block inactive, SUMO1 PPI mod inactive, NadD inh inactive, LMPTP inh inactive and Scp1 inh inactive.
COC(=O)[C@@]1(Sc2ccc(C)cc2)CC(=O)N(P(=O)(OC)OC)[C@@H]1c1ccccc1 was read as SUMO1 PPI mod inactive, NadD inh inactive and LMPTP inh inactive.
